Assay results as given in ChEMBL document CHEMBL1157693, “Microwave assisted synthesis and antimicrobial activity of 2-quinoxalinone-3-hydrazone derivatives” (2010).
≈ marks a conversion by molar mass, not a printed value. Calls of active or inactive are those of the source. The rule behind the calls is not given here.

Assays:
Type in all cases: functional
Bacillus cereus [1] = assay: Antibacterial activity against Bacillus cereus NCIB 6349 after 72 hrs
In short: (§1)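 MIC by the Russell and Furr method, run on selected Gram-positive and Gram-negative strains. Once the agar had set and its surface had dried, nutrient agar plates were streaked with overnight broth cultures. They were incubated at 37 °C for up to 72 h and scored for presence or absence of growth.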

Bacillus anthracis [2] = assay: Antibacterial activity against Bacillus anthracis after 72 hrs
Staphylococcus aureus [3] = assay: Antibacterial activity against Staphylococcus aureus NCIB 8588 after 24 hrs by agar well diffusion method; as to IZ: test concentration or dose not given here
In short: (§2)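 Agar well diffusion. Clinical isolates were first checked for viability, then grown in nutrient broth for 8 h at 37 °C. About 0.2 ml of broth culture was mixed into 18 ml molten diagnostic sensitivity test agar cooled to 45 °C and poured into plates. Compounds in DMSO went into bored wells, with streptomycin as reference. Plates stood 1 h for diffusion, then were incubated upright at 37 °C for 24 h. Clear inhibition zones were read in mm.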

Escherichia coli [4] = assay: Antibacterial activity against Escherichia coli NCIB 86 after 72 hrs; conditions: NCIB 86, 72 h; in short: as §1
Bacillus subtilis [5] = assay: Antibacterial activity against Bacillus subtilis NCIB 3610 after 72 hrs; conditions: NCIB 3610, 72 h; in short: as §1
Shigella dysenteriae [6] = assay: Antibacterial activity against Shigella dysenteriae after 72 hrs
In short: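 MIC by agar dilution: compound-containing nutrient agar was set and surface-dried, then streaked with overnight broth culture of the clinical isolate. Incubated at 37 °C for up to 72 h and scored for presence or absence of growth. Streptomycin was the reference.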

Bacillus anthracis [7] = assay: Antibacterial activity against Bacillus anthracis after 24 hrs by agar well diffusion method
Klebsiella pneumoniae [8] = assay: Antibacterial activity against Klebsiella pneumoniae NCIB 418 after 72 hrs; conditions: NCIB 418, 72 h; in short: as §1
Escherichia coli [9] = assay: Antibacterial activity against Escherichia coli NCIB 86 after 24 hrs by agar well diffusion method; in short: as §2; as to IZ: test concentration or dose not given here
Bacillus subtilis [10] = assay: Antibacterial activity against Bacillus subtilis NCIB 3610 after 24 hrs by agar well diffusion method; in short: as §2; as to IZ: test concentration or dose not given here
Klebsiella pneumoniae [11] = assay: Antibacterial activity against Klebsiella pneumoniae NCIB 418 after 24 hrs by agar well diffusion method; in short: as §2; as to IZ: test concentration or dose not given here
Staphylococcus aureus [12] = assay: Antibacterial activity against Staphylococcus aureus NCIB 8588 after 72 hrs; conditions: NCIB 8588, 72 h; in short: as §1
Pseudomonas aeruginosa = assay: Antibacterial activity against Pseudomonas aeruginosa NCIB 950 after 24 hrs by agar well diffusion method; in short: as §2; as to IZ: test concentration or dose not given here
Candida albicans = assay: Antifungal activity against Candida albicans after 3 days by agar well diffusion method
Pseudomonas fluorescens = assay: Antibacterial activity against Pseudomonas fluorescens NCIB 3756 after 24 hrs by agar well diffusion method; in short: as §2; as to IZ: test concentration or dose not given here
Shigella dysenteriae [13] = assay: Antibacterial activity against Shigella dysenteriae after 24 hrs by agar well diffusion method
Bacillus cereus [14] = assay: Antibacterial activity against Bacillus cereus NCIB 6349 after 24 hrs by agar well diffusion method; in short: as §2; as to IZ: test concentration or dose not given here
[15] = tested on: Geobacillus stearothermophilus; assay: Antibacterial activity against Bacillus stearothermophilus NCIB 8222 after 72 hrs; conditions: NCIB 8222, 72 h; in short: as §1
[16] = tested on: Geobacillus stearothermophilus; assay: Antibacterial activity against Bacillus stearothermophilus NCIB 8222 after 24 hrs by agar well diffusion method; in short: as §2; as to IZ: test concentration or dose not given here

| Molecule | MIC (Bacillus cereus [1]; NCIB 6349, 72 h) | MIC (Bacillus anthracis [2]) | inhibition zone (IZ) (Staphylococcus aureus [3]) | MIC (Escherichia coli [4]) | MIC (Bacillus subtilis [5]) | MIC (Shigella dysenteriae [6]) | inhibition zone (IZ) (Bacillus anthracis [7]) | MIC (Klebsiella pneumoniae [8]) | inhibition zone (IZ) (Escherichia coli [9]) | inhibition zone (IZ) (Bacillus subtilis [10]) | inhibition zone (IZ) (Klebsiella pneumoniae [11]) | MIC (Staphylococcus aureus [12]) | inhibition zone (IZ) (Pseudomonas aeruginosa) | inhibition zone (IZ) (Candida albicans) | inhibition zone (IZ) (Pseudomonas fluorescens) | inhibition zone (IZ) (Shigella dysenteriae [13]) | inhibition zone (IZ) (Bacillus cereus [14]) | MIC [15] | inhibition zone (IZ) [16] | MIC (Bacillus cereus [1]) |
| --- | --- | --- | --- | --- | --- | --- | --- | --- | --- | --- | --- | --- | --- | --- | --- | --- | --- | --- | --- | --- |
| C/C(=N\Nc1nc2ccccc2[nH]c1=O)c1cc2ccccc2oc1=O | 31.3 µg/mL (≈ 90.4 µM) | 62.5 µg/mL (≈ 180 µM) | 15 mm | 31.3 µg/mL (≈ 90.4 µM) | 7.8 µg/mL (≈ 22.5 µM) | inactive | 18 mm | 31.3 µg/mL (≈ 90.4 µM) | 30 mm | 32 mm | 20 mm | 31.3 µg/mL (≈ 90.4 µM) | 0 mm | 29 mm | 0 mm | 0 mm | 20 mm | 31.3 µg/mL (≈ 90.4 µM) | 28 mm | – |
| O=C1Nc2ccccc2/C1=N/Nc1nc2ccccc2[nH]c1=O | – | 125 µg/mL (≈ 409 µM) | 19 mm | 125 µg/mL (≈ 409 µM) | 62.5 µg/mL (≈ 205 µM) | 15.6 µg/mL (≈ 51.1 µM) | 11 mm | 62.5 µg/mL (≈ 205 µM) | 10 mm | 14 mm | 12 mm | 31.3 µg/mL (≈ 103 µM) | 17 mm | 20 mm | 0 mm | 0 mm | 0 mm | 62.5 µg/mL (≈ 205 µM) | 13 mm | inactive |
| CCC(CC)=NNc1nc2ccccc2[nH]c1=O | 7.8 µg/mL (≈ 31.9 µM) | inactive | 10 mm | 31.3 µg/mL (≈ 128 µM) | 31.3 µg/mL (≈ 128 µM) | inactive | 0 mm | 31.3 µg/mL (≈ 128 µM) | 15 mm | 20 mm | 15 mm | 62.5 µg/mL (≈ 256 µM) | 0 mm | 18 mm | 0 mm | 0 mm | 28 mm | 7.8 µg/mL (≈ 31.9 µM) | 25 mm | – |
| CC12CCC(C/C1=N\Nc1nc3ccccc3[nH]c1=O)C2(C)C (stereo unspecified) | 62.5 µg/mL (≈ 201 µM) | 125 µg/mL (≈ 403 µM) | 11 mm | 15.6 µg/mL (≈ 50.3 µM) | 15.6 µg/mL (≈ 50.3 µM) | inactive | 5 mm | 31.3 µg/mL (≈ 101 µM) | 18 mm | 16 mm | 16 mm | 62.5 µg/mL (≈ 201 µM) | 13 mm | 21 mm | 0 mm | 0 mm | 10 mm | 31.3 µg/mL (≈ 101 µM) | 14 mm | – |
| O=c1[nH]c2ccccc2nc1N/N=C1\CCCCC1Br (stereo unspecified) | 7.8 µg/mL (≈ 23.3 µM) | 15.6 µg/mL (≈ 46.5 µM) | 13 mm | 31.3 µg/mL (≈ 93.4 µM) | 7.8 µg/mL (≈ 23.3 µM) | 15.6 µg/mL (≈ 46.5 µM) | 19 mm | 31.3 µg/mL (≈ 93.4 µM) | 13 mm | 20 mm | 12 mm | 31.3 µg/mL (≈ 93.4 µM) | 0 mm | 19 mm | 0 mm | 15 mm | 28 mm | 31.3 µg/mL (≈ 93.4 µM) | 13 mm | – |
| NYSTATIN | – | – | inactive | – | – | – | inactive | – | inactive | inactive | inactive | – | inactive | – | inactive | inactive | inactive | – | inactive | – |
| C/C(=N\Nc1nc2ccccc2[nH]c1=O)c1cc2cc(C)ccc2oc1=O | 7.8 µg/mL (≈ 21.6 µM) | 62.5 µg/mL (≈ 173 µM) | 19 mm | 62.5 µg/mL (≈ 173 µM) | 31.3 µg/mL (≈ 86.9 µM) | 62.5 µg/mL (≈ 173 µM) | 14 mm | 31.3 µg/mL (≈ 86.9 µM) | 15 mm | 16 mm | 19 mm | 15.6 µg/mL (≈ 43.3 µM) | 10 mm | 10 mm | 0 mm | 12 mm | 25 mm | 31.3 µg/mL (≈ 86.9 µM) | 15 mm | – |
| C/C(=N\Nc1nc2ccccc2[nH]c1=O)c1cc2cc(Cl)ccc2oc1=O | 7.8 µg/mL (≈ 20.5 µM) | 7.8 µg/mL (≈ 20.5 µM) | 32 mm | 7.8 µg/mL (≈ 20.5 µM) | 7.8 µg/mL (≈ 20.5 µM) | 15.6 µg/mL (≈ 41 µM) | 25 mm | 7.8 µg/mL (≈ 20.5 µM) | 30 mm | 33 mm | 32 mm | 15.6 µg/mL (≈ 41 µM) | 14 mm | 14 mm | 10 mm | 19 mm | 30 mm | 7.8 µg/mL (≈ 20.5 µM) | 30 mm | – |
| O=C1Nc2ccc(Br)cc2/C1=N/Nc1nc2ccccc2[nH]c1=O | 62.5 µg/mL (≈ 163 µM) | 125 µg/mL (≈ 325 µM) | 20 mm | 62.5 µg/mL (≈ 163 µM) | 62.5 µg/mL (≈ 163 µM) | 125 µg/mL (≈ 325 µM) | 8 mm | 31.3 µg/mL (≈ 81.5 µM) | 13 mm | 13 mm | 15 mm | 15.6 µg/mL (≈ 40.6 µM) | 0 mm | 15 mm | 11 mm | 11 mm | 15 mm | 15.6 µg/mL (≈ 40.6 µM) | 22 mm | – |
| O=c1[nH]c2ccccc2nc1NN=C1CCCCC1 | 15.6 µg/mL (≈ 60.9 µM) | inactive | 19 mm | 62.5 µg/mL (≈ 244 µM) | 31.3 µg/mL (≈ 122 µM) | 125 µg/mL (≈ 488 µM) | 0 mm | 15.6 µg/mL (≈ 60.9 µM) | 11 mm | 16 mm | 17 mm | 15.6 µg/mL (≈ 60.9 µM) | 0 mm | 21 mm | 12 mm | 10 mm | 25 mm | 31.3 µg/mL (≈ 122 µM) | 15 mm | – |
